Changes are numbered by the printed parent chain. pKi: −log10 of the molar value. The source made the active and inactive calls. The rule behind the calls is not given here.

This note sets out measurements from ChEMBL document CHEMBL2203099, “Identification of a crucial amino acid in the helix position 6.51 of human tachykinin neurokinin 1 and 3 receptors contributing to the insurmountable mode of antagonism by dual NK₁/NK₃ antagonists” (J Med Chem, 2012).

The test system of assay [1] is HEK293. Nature of the assay: Selectivity ratio of Ki for wild type human NK3 receptor expressed in HEK293 cells to Ki for human NK3 Y315F6.51 mutant expressed in HEK293 cells. It is filed as cell-based.
In assay [2] the target is Substance-P receptor (Homo sapiens, UniProt P25103). Nature of the assay: Noncompetitive inhibition of wild type human NK1 receptor expressed in HEK293 cells assessed as decrease in SP1-induced [3H]IP accumulation after 20 mins. It is filed as cell-based.
Substance-P receptor (Homo sapiens, UniProt P25103), sequence (P25103 whole entry): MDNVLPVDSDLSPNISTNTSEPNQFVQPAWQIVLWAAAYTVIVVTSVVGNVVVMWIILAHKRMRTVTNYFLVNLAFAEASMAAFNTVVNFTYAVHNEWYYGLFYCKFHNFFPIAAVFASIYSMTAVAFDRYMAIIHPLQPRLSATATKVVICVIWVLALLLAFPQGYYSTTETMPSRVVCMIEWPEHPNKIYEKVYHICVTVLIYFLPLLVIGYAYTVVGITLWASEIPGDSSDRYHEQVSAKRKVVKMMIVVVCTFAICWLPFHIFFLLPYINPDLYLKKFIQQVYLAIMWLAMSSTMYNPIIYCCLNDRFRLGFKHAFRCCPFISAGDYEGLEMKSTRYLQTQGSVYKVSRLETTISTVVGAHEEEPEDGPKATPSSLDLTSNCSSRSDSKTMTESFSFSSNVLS
The subject of assay [3] is T1, Neuromedin-K receptor (Homo sapiens), P29371 [Y315F].
T1 sequence (whole entry): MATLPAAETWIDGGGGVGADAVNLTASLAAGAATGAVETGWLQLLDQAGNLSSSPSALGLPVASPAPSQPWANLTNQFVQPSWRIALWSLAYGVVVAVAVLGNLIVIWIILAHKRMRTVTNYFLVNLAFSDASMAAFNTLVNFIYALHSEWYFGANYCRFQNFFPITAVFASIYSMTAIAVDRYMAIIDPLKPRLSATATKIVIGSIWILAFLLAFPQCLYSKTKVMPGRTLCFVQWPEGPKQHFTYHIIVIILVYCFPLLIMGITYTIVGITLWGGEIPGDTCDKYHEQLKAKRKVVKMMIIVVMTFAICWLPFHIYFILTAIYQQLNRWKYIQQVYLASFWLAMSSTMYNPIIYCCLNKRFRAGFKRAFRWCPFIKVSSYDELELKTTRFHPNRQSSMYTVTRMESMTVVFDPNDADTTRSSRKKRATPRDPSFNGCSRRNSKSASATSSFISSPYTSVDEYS
Nature of the assay: Antagonist activity at human NK3 Y315F6.51 mutant expressed in HEK293 cells assessed as decrease in [MePhe7]NKB-induced [3H]IP accumulation at 10 nM after 20 mins. It is filed as functional, cell-based.

The target of assay [4] is T2, Neuromedin-K receptor (Homo sapiens, UniProt P29371).
T2 sequence (P29371 whole entry): T1 sequence (whole entry) with F315Y
Nature of the assay: Binding affinity to wild type human NK3 receptor.

In assay [5] the target is Neuromedin-K receptor (Homo sapiens, UniProt P29371, Y247W). Nature of the assay: Displacement of radioligand [3H]osanetant at human NK3 Y247W mutant expressed in HEK293 cells. It is filed as cell-based.
Neuromedin-K receptor (Homo sapiens, UniProt P29371, Y247W), sequence (P29371 whole entry Y247W): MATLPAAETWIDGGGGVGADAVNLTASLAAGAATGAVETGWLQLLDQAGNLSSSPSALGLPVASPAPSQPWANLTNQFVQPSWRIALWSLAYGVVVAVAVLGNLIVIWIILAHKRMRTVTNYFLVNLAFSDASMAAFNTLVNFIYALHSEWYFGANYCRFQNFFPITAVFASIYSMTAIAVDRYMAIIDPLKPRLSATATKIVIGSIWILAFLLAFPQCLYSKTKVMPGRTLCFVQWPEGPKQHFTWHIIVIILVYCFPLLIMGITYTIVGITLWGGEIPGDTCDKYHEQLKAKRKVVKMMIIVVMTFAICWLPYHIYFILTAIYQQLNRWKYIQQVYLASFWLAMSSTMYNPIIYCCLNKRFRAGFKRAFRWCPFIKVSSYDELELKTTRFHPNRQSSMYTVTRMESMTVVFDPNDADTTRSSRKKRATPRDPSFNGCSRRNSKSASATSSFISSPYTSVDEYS
The target of assay [6] is T2, Neuromedin-K receptor. Nature of the assay: Displacement of [3H]osanetant from wild type human NK3 receptor expressed in HEK293 cells. It counts as cell-based.
For assay [7], the target named is Substance-P receptor (Homo sapiens, UniProt P25103, F264Y). Nature of the assay: Displacement of radioligand [3H]SP from human NK1 F264Y6.51 mutant expressed in HEK293 cells. It is filed as cell-based. Summed up:
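Membranes from transiently transfected HEK293 cells, 2.5 μg protein/well, in 50 mM HEPES pH 7.4 with 3 mM MnCl2, phosphoramidon, leupeptin and 0.04% BSA. 10 competitor concentrations (0.0003–10 μM), 90 min at rt. Nonspecific binding with 10 μM NK1 antagonist. Filtration, then scintillation counting. Ki by Cheng–Prusoff. Three experiments, each in duplicate.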

Assay [8] has as its system HEK293. Nature of the assay: Selectivity ratio of Ki for human NK3 Y247F mutant expressed in HEK293 cells to Ki for wild type human NK3 receptor expressed in HEK293 cells. It counts as cell-based.
Assay [9] concerns the target Neuromedin-K receptor (Homo sapiens, UniProt P29371, Y315F). Nature of the assay: Displacement of radioligand [3H]osanetant at human NK3 Y315F6.51 mutant expressed in HEK293 cells. It counts as cell-based.
In assay [10] the test system is HEK293. Nature of the assay: Selectivity ratio of Ki for human NK3 H316W mutant expressed in HEK293 cells to Ki for wild type human NK3 receptor expressed in HEK293 cells. It counts as cell-based.
The target of assay [11] is Neuromedin-K receptor (Homo sapiens, UniProt P29371, H316F). Nature of the assay: Displacement of radioligand [3H]osanetant at human NK3 H316F mutant expressed in HEK293 cells. It is filed as cell-based.
Neuromedin-K receptor (Homo sapiens, UniProt P29371, H316F), sequence (P29371 whole entry H316F): as the sequence (P29371 whole entry Y247W) above, with W247Y, H316F counted along it
The subject of assay [12] is T3, Neuromedin-K receptor (Homo sapiens), P29371 [H316W].
T3 sequence (whole entry): T1 sequence (whole entry) with F315Y, H316W
Nature of the assay: Antagonist activity at human NK3 H316W6.52 mutant expressed in HEK293 cells assessed as decrease in [MePhe7]NKB-induced [3H]IP accumulation after 20 mins. It is filed as functional, cell-based. Put shortly: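 HEK293 cells transiently expressing human NK3 WT or mutant, labeled with myo-[³H]inositol in LiCl buffer. Antagonist preincubated 20 min at 37 °C, then [MePhe⁷]NKB (0.01 nM–1 μM) added for 45 min at 37 °C. [³H]IP read by SPA beads. Schild analysis of EC50 shift and Emax depression across increasing antagonist concentrations gives pA2, slope and mode of antagonism.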

Substance-P receptor (Homo sapiens, UniProt P25103, F264Y), sequence (P25103 whole entry F264Y): as the sequence (P25103 whole entry) above, with F264Y counted along it

In the case of `Cc1cc(F)ccc1-c1cc(N2CC[C@H](O)[C@H]2CO)ncc1N(C)C(=O)C(C)(C)c1cc(C(F)(F)F)cc(C(F)(F)F)c1`, the results for the Ratio Ki in the assay on HEK293 [1], with HEK293 [8] and with HEK293 [10] were 4.1, 1.3 and 693, respectively. For the same compound, the inhibition entry on Substance-P receptor [2] was “Active”. Moreover, in assay [3], the result was Active. The pKi at Neuromedin-K receptor [4] was 8.54; on Neuromedin-K receptor [5] it was 8.47; on Neuromedin-K receptor [6] it was 8.54; on Substance-P receptor [7], 8.96; at Neuromedin-K receptor [9] it was 9.15; at Neuromedin-K receptor [11] it was 7.90. Besides, in assay [12], the result was inactive.
